MT stabilizer: microtubule stabilization, imaging screen | HeLa tubulin immunostaining HCS, 24 h; share of cells brighter than vehicle mean+2SD | % tubulin-high responders, % at 10 µM | 0.83% of 200,000 active | AID 2205;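 active = plate Z-score above 3 for both tubulin-high and condensed-nucleus cell shares, with cell loss under 80%, at 10 µM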;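 note: anti alpha tubulin signal scored within the nucleus-defined area of each cell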
Ba/F3 V617F tox: loss of viability in JAK2V617F-driven Ba/F3 cells | 1.1% of 220,000 active | inhibition, % at 5.6 µM | AID 1446 | Ba/F3 EpoR-JAK2V617F viability, ATP luminescence;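 active = inhibition above the campaign mean plus 3 SD over all tested compounds, cut at about 24% in these data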;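 note: cytokine-independent growth of Ba/F3 cells driven by EpoR plus mutant JAK2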
b-catenin transl: beta-catenin nuclear translocation modulation. 0.3% of 190,000 active. nuclear translocation activity, % at 5 µM. AID 1665. HeLa beta-catenin nuclear translocation, immunofluorescence imaging;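 active = nuclear translocation activity above 50% at 5 µM, with a well cell count of 50 or more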;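 note: per-cell ratio of nuclear to cytoplasmic median beta-catenin stain intensity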
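Test system: human HeLa cells, endogenous beta-catenin. Times: 24 h compound exposure, 37°C. Measured by: beta-catenin immunofluorescence imaging with DAPI.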
APP 5UTR inh: APP translation inhibition | SH-SY5Y APP 5'UTR-luciferase reporter, luminescence | inhibition, % at 2 µM | 0.82% of 190,000 active | AID 1285;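 active = inhibition above a set limit, derived from the sample mean plus 3 SD, cut at about 45% in these data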
BaF3 parental: reduces parental Ba/F3 cell viability, JAK2V617F counter-screen; CellTiter-Glo ATP luminescence; 1.1% of 220,000 active; inhibition, % at 5.6 µM;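 active = inhibition above a per-campaign cutoff, the mean inhibition of all tested compounds plus 3 SD, cut at about 27% in these data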
Lmaj promast: Leishmania major promastigote growth inhibition | Leishmania major promastigotes, resazurin fluorescence viability | 9% of 200,000 active | inhibition, % at 10 µM | AID 1063; in the data active = inhibition above about 50%;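 note: promastigotes grown with compound for 44 hours at 28 °C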
Of the large screens only hits and unclear results are named; the others gave an inactive call. Shown are actives, neighbours in structure and some others; about 9.6% of the full set was active somewhere.

Cn1c(=N)n(CC(=O)C(C)(C)C)c2ccccc21	none
CCCCCc1c(O)nc(SCCN2CCOCC2)[nH]c1=O	none
NC(=O)C1CCN(CC(O)CSc2ccccc2)CC1 (centres undefined)	none (no result: MT stabilizer, APP 5UTR inh, Lmaj promast)
CC(C)c1ccc(C(=O)NCCCN(C)C)cc1	none
COc1cc([N+](=O)[O-])ccc1NC(=O)CN(C)C	none
CC(C)C(=O)NC(c1cccs1)c1cc([N+](=O)[O-])c2cccnc2c1O (centres undefined)	none
O=C(NNc1cccc(Cl)n1)c1cccnc1Cl	none
Cc1cc(C)c(S(=O)(=O)N2CCCOC2CNC(=O)C(=O)NCCCn2ccnc2)c(C)c1 (centres undefined)	Lmaj promast 54
CCc1ccccc1NC(=S)NN	APP 5UTR inh 92 (no result: MT stabilizer)
O=C(COc1ccccc1C(=O)Nc1ccccc1)NCCc1ccccc1	none
COc1cc(C(=O)O/N=C2\C=CC(=O)C=C2C)cc(OC)c1OC	Lmaj promast 97
CNC(=S)N1N=C(c2ccc(C)cc2)CC1c1ccc(Br)cc1 (centres undefined)	Lmaj promast 100.2 (no result: b-catenin transl)
Cc1ccc(NC(=O)c2cc(-c3ccccc3)nn2-c2ccccc2)cc1	none
CC(OC(=O)c1cccnc1Cl)C(=O)Nc1ccc(S(N)(=O)=O)cc1 (centres undefined)	none
O=C(NC(NC1CCS(=O)(=O)C1)C(Cl)(Cl)Cl)c1cccc(Cl)c1 (centres undefined)	none
O=C(NCCN1CCOCC1)c1cnn2c(-c3ccccc3)cc(-c3ccccc3)nc12	Lmaj promast 99
Cc1ccc(N2CC(C(=O)N/N=C/c3cccc([N+](=O)[O-])c3)CC2=O)cc1 (centres undefined)	none
Cc1cc(NC(=O)NC2(C(F)(F)F)Oc3ccc(Cl)cc3O2)no1 (centres undefined)	Ba/F3 V617F tox 51, BaF3 parental 28
CCOC(=O)N1CCC(N2CCN(c3cc(C)ccc3C)CC2)CC1	Lmaj promast 95 (no result: b-catenin transl)
COc1ccc2[nH]c3c(NCCC4=CCCCC4)ncnc3c2c1	Ba/F3 V617F tox 64, BaF3 parental 75, Lmaj promast 100
COc1ccc(NC(=S)N(Cc2cccnc2)Cc2cc3cc(OC)c(OC)cc3[nH]c2=O)cc1	none
Cc1ccnn1CC(=O)N/N=C/c1ccc([N+](=O)[O-])s1	none (no result: MT stabilizer, APP 5UTR inh, Lmaj promast)
CC(CNCC1CCCO1)COc1ccccc1 (centres undefined)	Lmaj promast 62
CCc1ccccc1NC(=S)NNC(=O)c1ccccc1Cl	none
O=C(CSc1ncnc2c1sc1ccccc12)Nc1ccc(Br)cc1	Lmaj promast 60
O=C(CSc1nnc(-c2ccc(S(=O)(=O)N3CCCC3)cc2)o1)NCc1ccccc1	Lmaj promast 99
CCNC(=O)CC1C(=O)N(CC)C(=S)N1NC(=O)c1ccccc1 (centres undefined)	none (no result: MT stabilizer, APP 5UTR inh, Lmaj promast)
O=C(NC(=S)Nc1ccc2cn[nH]c2c1)c1ccccc1	none
O=c1nc2ccccc2c2n1CC(CN1CCN(c3ccccc3F)CC1)N2 (centres undefined)	none
COc1ccc2cc(C(c3nnnn3C3CCCC3)N3CCc4ccccc4C3)c(=O)[nH]c2c1 (centres undefined)	Lmaj promast 82
O=C(CN(C1CCCCC1)S(=O)(=O)c1ccccc1)N1CCCC1	none (no result: b-catenin transl)
C/C(=N/NS(=O)(=O)c1ccc(C)cc1)c1cccc(NC(=O)c2cccc(Cl)c2)c1	none
Cn1c(-c2c(N)n(CCc3ccccc3)c3nc4ccccc4nc23)nc2ccccc21	Lmaj promast 100 (no result: b-catenin transl)
Cc1cccc(C)c1NC(=S)NCc1ccncc1	none (no result: MT stabilizer, APP 5UTR inh, Lmaj promast)
CN(C)S(=O)(=O)c1ccc(N=Cc2c(C(F)(F)F)[nH]n(C)c2=O)cc1	none
C=CCNC(=O)O/N=C/c1csc([N+](=O)[O-])c1	none (no result: MT stabilizer, APP 5UTR inh, Lmaj promast)
Cc1ccc(NC(=S)N2CCCC(c3nc4ccc(C)cc4[nH]3)C2)c(C)c1 (centres undefined)	Lmaj promast 62
CCN(CC)CCCN(C(=O)c1cccs1)c1nc(-c2ccc(OC)cc2)cs1	Lmaj promast 101
O=C(COc1ccc(S(=O)(=O)N2CCOCC2)cc1)Nc1ccc(Cl)c(C(F)(F)F)c1	MT stabilizer 32.4
COc1ccc(OC)c(S(=O)(=O)N2c3cc(F)ccc3CCC2C)c1 (centres undefined)	Lmaj promast 100
COC(=O)C(O)(CC(=O)Nc1cc(Cl)ccc1Cl)C(F)(F)F (centres undefined)	none
COc1cccc2cc(C(=O)N(C)C3CCN(C)CC3)c(=O)oc12	none
CCOC(=O)c1sc(NC(=O)c2cccc(S(=O)(=O)N3CCc4ccccc43)c2)c(C#N)c1C	none (no result: MT stabilizer, APP 5UTR inh, Lmaj promast)
Clc1cccc(Oc2ncc(CN3CCOCC3)s2)c1	Lmaj promast 62
CC(C)(C)c1ccc(-c2noc(-c3ccc4c(c3)CCO4)n2)cc1	none (no result: MT stabilizer, APP 5UTR inh, Lmaj promast)
COc1ccc(C(CC(=O)c2ccc(C)cc2)Nc2ccc([N+](=O)[O-])cc2)cc1 (centres undefined)	Lmaj promast 96.4
O=C(NC1CCCC1)C1CCN(c2cnccn2)CC1	none
CN(C)S(=O)(=O)c1cccc(NC(=O)c2cc(-c3cccs3)nn2-c2cccc(Cl)c2)c1	MT stabilizer 13
Cc1ccc(N2C(=N)/C(=C3/Nc4ccccc4S3)C(c3ccccc3)C2=O)cc1 (centres undefined)	Lmaj promast 100
Cc1cc(C)c2c(=O)[nH]c(=O)n(Cc3ccccc3)c2n1	none
CC1CCN(S(=O)(=O)c2ccc(NC(=O)CN3CCCC(C)C3)cc2)CC1 (centres undefined)	Lmaj promast 88.6 (no result: b-catenin transl, APP 5UTR inh)
Cc1ccc(OCC(=O)c2c(O)c3ccccc3oc2=O)cc1C	none
COc1ccc(C2=NOC(C(=O)NCc3ccco3)C2)cc1 (centres undefined)	MT stabilizer 37.9
O=C(NC1CCCCC1)C(c1ccccn1)N(C(=O)c1csnn1)C1CC1 (centres undefined)	none (no result: MT stabilizer)
O=C(Nc1cccc(C(F)(F)F)c1)c1cccnc1	none
CC(=O)c1ccc(NC(=O)N2CCN(c3cccc(Cl)c3)CC2)cc1	Lmaj promast 59
COC(=O)C1=C(N)Oc2c(oc(CO)cc2=O)C1c1ccc(F)cc1 (centres undefined)	none (no result: MT stabilizer, APP 5UTR inh, Lmaj promast)
CC1=CC(C)(C)n2c(O)c(C3=NC(=S)NC3=O)c3cc(OC(=O)c4cccc5ccccc45)cc1c32	none
S=C(NCCCN1CCOCC1)Nc1ccc(Cl)cc1	Lmaj promast 99
Cc1cccc(C(C)C)c1-n1nnnc1-c1ccccc1	none
O=C(N/N=C/c1cc([N+](=O)[O-])ccc1N1CCNCC1)c1ccc([N+](=O)[O-])cc1	Lmaj promast 86 (no result: b-catenin transl)
CCn1c(CNc2nc3ccccc3n2C(C)C)nc2ccccc21	Lmaj promast 100
COc1ccc(C(=O)C[n+]2cccc(Br)c2)cc1	none (no result: MT stabilizer, APP 5UTR inh, Lmaj promast)
COc1ccc(C(=O)NCc2nnc(SCC(=O)N3CCc4ccccc43)n2Cc2ccccc2)cc1	Lmaj promast 64 (no result: b-catenin transl)
N#Cc1c(NCCCO)nc(-c2ccccc2)c2c1CCCC2	none
CN(C)CCOC(=O)C12CC3CC(C1)CC(C(=O)OCCN(C)C)(C3)C2	none (no result: MT stabilizer, APP 5UTR inh, Lmaj promast)

Screens from PubChem.
